Hits are enriched below; roughly 3.1% of the tested compounds scored in any of these assays.
Cneo AK release: causes C. neoformans cell lysis. AID 651654. actives 0.2% (n = 360,000). lysis activity, % at 15 µM. adenylate kinase release luminescence, 4 h; normalised: neutral wells 0, clomiphene wells 100;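 active = mean lysis activity across replicates of at least 80%, whatever share of replicates individually reach that level; inactive = mean lysis activity below 80%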
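Material: C. neoformans cells; Schedule: 4 h static compound exposure, 37 °C, read 1 h post-reagent; Measured by: adenylate kinase release luminescence; Read-out: signal increase indicating cell lysis; Controls: Clomiphene as positive lysis control.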
Ecoli rRNA inh: inhibits bacterial ribosomal RNA function over humanized ribosomes; GFP signal change (wild-type ribosome), % (no concentration beside the values); E. coli WT GFP vs humanized-ribosome RFP mutants, fluorescence, 24 h; active compounds read low; DMSO median 0, no signal -100; actives 1.6% (n = 350,000); AID 720706;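 active = significant combined selectivity score with lowered wild-type GFP, culture density cut under 30%, mutant RFP and density less affected; inactive = any of these conditions unmet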
miR-122 sensor: miR-122 inhibition in Huh7 cells | Huh7 miR-122 Renilla luciferase sensor, 48 h; neutral wells = 0, positive control = 100 | activation (reporter increase), % at 12.5 µM | actives 0.3% (n = 340,000) | AID 602342;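 active = mean replicate activation score at least 90 and every replicate individually at or above 90; inconclusive = only one of the two criteria met; inactive = neither criterion met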;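 also: higher luciferase means less miR-122 activity so hits act as miR-122 inhibitors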
DENV2 CPE: protects cells from dengue virus 2 cytopathic effect; DENV2-infected cells, cytopathic effect rescue, plate reader; CPE inhibition, % at 9.99 µM; actives 1.7% (n = 350,000); AID 651640; in the data active = CPE inhibition above about 20%, passing the limit was not always enough; inconclusive = no clear call, values can overlap the other calls; tested in BHK-21 cells;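 also: 0% = median of neutral control wells and 100% = median of positive control wells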
E-selectin induc: induces E-selectin expression in human endothelial cells; activation, % at 7.58 µM; HUVEC E-selectin immunofluorescence imaging; normalized: neutral wells 0, TNF-alpha wells 100; AID 686992; actives 0.37% (n = 260,000); P16581;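 active = mean E-selectin-positive cell signal at least 10% of the positive control, reached in at least 60% of replicates, without over 20% cell loss; inconclusive = no rule given, readout overlaps actives, possibly toxicity-flagged; inactive = the rest, including those meeting only one limit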
Target sequence (P16581 whole entry, looked up): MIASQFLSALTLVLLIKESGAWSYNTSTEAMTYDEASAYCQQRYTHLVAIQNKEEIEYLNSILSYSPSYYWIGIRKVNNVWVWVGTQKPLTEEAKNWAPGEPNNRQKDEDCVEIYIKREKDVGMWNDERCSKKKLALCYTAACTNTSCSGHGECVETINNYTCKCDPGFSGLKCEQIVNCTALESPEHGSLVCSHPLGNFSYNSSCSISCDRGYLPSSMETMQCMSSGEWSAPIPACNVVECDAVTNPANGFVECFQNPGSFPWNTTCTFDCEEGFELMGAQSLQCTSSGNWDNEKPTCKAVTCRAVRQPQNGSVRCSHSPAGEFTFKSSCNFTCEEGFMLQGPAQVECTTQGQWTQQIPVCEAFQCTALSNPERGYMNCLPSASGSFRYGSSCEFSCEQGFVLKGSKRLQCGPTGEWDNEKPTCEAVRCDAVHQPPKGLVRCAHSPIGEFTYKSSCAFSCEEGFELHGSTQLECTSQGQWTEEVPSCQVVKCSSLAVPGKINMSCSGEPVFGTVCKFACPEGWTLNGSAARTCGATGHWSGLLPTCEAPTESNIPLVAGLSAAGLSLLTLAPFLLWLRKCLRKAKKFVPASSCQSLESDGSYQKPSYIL
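material = human umbilical vein endothelial cells (HUVEC), E-selectin induction | quantity = 3,000 cells/well | medium = EGM-2 growth medium on 0.1% gelatin-coated wells | technique = immunofluorescence imaging | read-out basis = % PE-positive cells | control set = TNF-alpha positive control, DMSO neutral control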
Starred values were filed as active, the others as inactive; ? = inconclusive; · = not tested or not shown; ! = a repeat was not active; [ ] = another dose, or the depositor's remark.

SMILES	Cneo AK release	Ecoli rRNA inh	miR-122 sensor	DENV2 CPE	E-selectin induc
CCC(=O)N1CC[C@@H]2[C@H]1c1cc(-c3ccccc3F)ccc1N(C)[C@@H]2CO	3	-4	2[16.7 µM]	-5	-1
Cc1nc(N/N=C/c2ccc(O)cc2O)cc(N2CCOCC2)n1	-3	-37*	-3	-3	-1
CO[C@@H]1CN(C)C(=O)c2ccc(NC(=O)C3CCC3)cc2OC[C@@H](C)N(Cc2ccncc2)C[C@@H]1C	0	-8	4[16.7 µM]	2	0
C[C@@H]1CN([C@@H](C)CO)C(=O)c2cc(C#CCC3CCCC3)cnc2O[C@H]1CN(C)S(=O)(=O)c1cccs1	0	6	·	38*	7
N#C[C@H]1[C@@H](c2ccccc2)[C@@H](CO)N1C(=O)Cc1ccccc1	101*	3	·	-2	0
CN(C)C(=O)c1cc2c(c(-c3cccc(C4=CCCCC4)c3)n1)[C@H](CCO)N([S@@](=O)C(C)(C)C)C2	·	-3	·	·	·
COc1ccc(S(=O)(=O)N(C)C[C@H]2Oc3ccc(NC(=O)Nc4ccc5c(c4)OCO5)cc3CC(=O)N([C@@H](C)CO)C[C@H]2C)cc1	-1	-1	-14[16.7 µM]	0	79*
CN(C(=O)c1ccc(Br)o1)C1CCS(=O)(=O)C1 (stereo not drawn)	-1	8	-5	-5	·
C[C@@H]1CN([C@H](C)CO)C(=O)Cc2cc(NC(=O)Nc3ccc(C(F)(F)F)cc3)ccc2O[C@@H]1CN(C)C(=O)NC1CCCCC1	·	1	18[16.7 µM]	·	10
CCCNS(=O)(=O)c1ccc(OC)c(Cl)c1Cl	1	·	33	·	·
C[C@@H]1CCCCO[C@H](CN(C)C(=O)c2ccccc2)[C@H](C)CN([C@H](C)CO)C(=O)c2cc(NC(=O)c3ccccc3)ccc2O1	-1	-5	-6[16.7 µM]	2	·
Cc1noc(C)c1S(=O)(=O)Nc1ccc2c(c1)C(=O)N([C@H](C)CO)C[C@H](C)[C@@H](CN(C)S(=O)(=O)c1ccc(F)cc1)O2	0	-25*!	-9	-11	0
OC[C@@H]1[C@H](c2ccccc2)C2(CN(Cc3nccs3)C2)N1CCC(F)(F)F	·	1	·	25*	0
COc1cc(N)c(Cl)cc1C(=O)OCC(=O)NCc1cccs1	0	-8	11	13	73*
COc1ccccc1NC(=O)N1CC(=O)N2[C@@H](CO)[C@H](c3ccc(C#Cc4ccc(F)cc4)cc3)[C@@H]2C1	·	3	·	33*	0
C[C@@H]1CCCCO[C@H](CN(C)C(=O)Nc2ccc3c(c2)OCO3)[C@@H](C)CN([C@@H](C)CO)C(=O)c2cc(NC(=O)c3ccncc3)ccc2O1	-3	-1	6[16.7 µM]	-1	0
COc1ccc(Oc2nc(-c3ccccn3)ncc2OC)cc1	·	-28*	·	10	·
COc1cc(OC)cc(C(=O)OC/C(O)=C(\C#N)c2nc3ccccc3[nH]2)c1	1	3	1	60*	0
COc1ccc(C2OC(=O)Cc3cc(OC)c(OC)cc32)cc1 (stereo not drawn)	1	2	-4	1	·
C/C=C/c1ccc([C@@H]2[C@@H](CO)N(C(=O)C3CCCCC3)C23CN(C(=O)NC(C)C)C3)cc1	·	3	·	-4	0
COc1ccc(CN(C)C[C@@H]2Oc3c(NC(=O)c4ccc(-c5nccs5)cc4)cccc3C(=O)N([C@@H](C)CO)C[C@H]2C)cc1	2	·	1[16.7 µM]	5	·
Cc1ccc(S(=O)(=O)N(C)C[C@H]2Oc3ccc(NC(=O)Nc4ccc(C(F)(F)F)cc4)cc3C(=O)N([C@H](C)CO)C[C@@H]2C)cc1	8	-1	-14[16.7 µM]	37*	1
CC(=O)N(C)C[C@H]1Oc2ccccc2CC(=O)N(C)C[C@H]1C	·	-1	·	·	·
C[C@H]1CN([C@@H](C)CO)C(=O)c2cc(C3=CCCCC3)cnc2O[C@H]1CN(C)C(=O)Nc1ccc(F)cc1	-3	-6	-22[16.7 µM]	9	1
COc1cc(/C=C/C(=O)Nc2nnc(CC(C)C)s2)cc(OC)c1OC	·	-4	·	5	4
SMILES	Cneo AK release	Ecoli rRNA inh	miR-122 sensor	DENV2 CPE	E-selectin induc
O=[N+]([O-])c1ccc(N/N=C/c2ccccc2O)cc1	-2	-19*	·	5	·
O=[N+]([O-])c1ccccc1/C=N/Nc1nc(N2CCCC2)nc(N2CCCC2)n1	0	-12*	3	7	·
C[C@@H]1CN([C@H](C)CO)C(=O)c2cc(NC(=O)CCN3CCOCC3)ccc2O[C@@H]1CN(C)C(=O)Nc1ccc2c(c1)OCO2	3	2	1[16.7 µM]	50*	-3
O=C(NNC(=O)c1cc(-c2ccc(Br)cc2)nc2ccccc12)c1csc(N2CCOCC2)n1	0	·	0	-6	1
Cc1ccc(CNC(=O)CSc2ccc(-c3ccccn3)nn2)cc1	·	6	·	-2	1
Cc1ccc(S(=O)(=O)Nc2ccc3c(c2)C(=O)N([C@H](C)CO)C[C@H](C)[C@H](CN(C)S(=O)(=O)c2c(C)noc2C)OCCCC[C@H](C)O3)cc1	4	1	-6[16.7 µM]	31*	·
COc1ccccc1NS(=O)(=O)c1cc(C(=O)Nc2ccc(S(=O)(=O)Nc3onc(C)c3C)cc2)ccc1C	-3	-21*	2	-2	·
O=C(Nc1ccc(S(=O)(=O)N2CCCCCC2)cc1)c1[nH]ncc1[N+](=O)[O-]	-2	-40*	-11	-8	0
CCc1cc2c(N3CCN(C(=O)c4ccco4)CC3)ncnc2s1	3	-30*	-6	3	4
CCS(=O)(=O)c1ncc(Cl)c(C(=O)Nc2ccc(S(=O)(=O)N(C)c3ccccc3)cc2)n1	-1	-36*	-26	1	0
Cc1ccccc1S(=O)(=O)N1CC[C@@H]2[C@H]1c1cc(-c3ccc(C#N)cc3)ccc1N[C@@H]2CO	1	-3	2[16.7 µM]	77*	1
CN(C)S(=O)(=O)c1cccc(C(=O)Nc2ccccc2C(=O)NC2CC2)c1	-1	-2	·	54*	0
COc1ccc2c3c([nH]c2c1)[C@@H](CO)N(C(=O)CN1CCOCC1)CC31CCN(C(C)=O)CC1	·	6	·	-8	0
COC(=O)C[C@@H]1C[C@@H]2c3cc(NS(=O)(=O)c4ccc(OC)cc4)ccc3O[C@@H]2[C@@H](CO)O1	3	-1	2[16.7 µM]	6	0
CSc1sc(C(=O)Nc2ccc(F)cc2F)c2c1C=CCC2	0	-26*	-1	-2	0
CCCN1C[C@H](C)[C@@H](OC)CN(C)C(=O)c2ccc(NC(=O)c3ccc(F)cc3)cc2OC[C@@H]1C	-7	0	-11[16.7 µM]	·	0
O=C(NC(=S)N1CCN(C/C=C/c2ccccc2)CC1)c1ccc(Cl)nc1	5	-49*	10	1	·
O=C(C[C@@H]1CC[C@H](NC(=O)C2CC2)[C@@H](CO)O1)NC1CCC1	-2	3	-7[16.7 µM]	-4	1

Source: PubChem (Broad Institute)
